# Screening data as filed in PubChem.
# The list is not random: actives were taken first. Their share in the collection is about 1.8%.
# HKDC1 inh: HKDC1 (human) hexokinase inhibition; Q2TB90; recombinant HKDC1, G6PDH/diaphorase resazurin coupled fluorescence; inhibition, % at 20 µM; 0.16% of 340,000 active; AID 493160;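 active = inhibition above about 35% when tested at 20 µM, limit read from the data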;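 note: plate controls were DMSO wells with enzyme for no effect and DMSO wells lacking enzyme for full effect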
#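 Material – in-house recombinant HK5 (HKDC1) enzyme · Quantity – HKDC1 at 5 µg/mL · Buffer or medium – pH 8.0 Tris buffer with 10 mM MgCl2 · Reagent – glucose with 1 mM ATP · Dosing – single 20 µM dose · Times – reaction time 90 min, room temperature, protected from light · Technique – resorufin fluorescence at 613 nm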
# DNMT1 inh: inhibitors of human DNMT1; P26358; DNMT1 molecular beacon, Hinp1I cleavage, fluorescence; inhibition (reported as % activation of signal), % at 10 µM; 0.83% of 360,000 active; AID 588458; in the data active = inhibition above about 50%
# Scp-1 inhibitor: blocks human Scp-1 phosphatase activity; AID 493091; 0.88% of 340,000 active; Recombinant Scp1, phosphopeptide, malachite green phosphate absorbance; Q9GZU7; inhibition, % at 20 µM;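 active = inhibition above about 50% at 20 µM, limit read from the data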;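 note: plate controls were DMSO wells with enzyme for no effect and wells lacking enzyme for full effect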
# Target sequence (Q9GZU7 76-261 limits assumed): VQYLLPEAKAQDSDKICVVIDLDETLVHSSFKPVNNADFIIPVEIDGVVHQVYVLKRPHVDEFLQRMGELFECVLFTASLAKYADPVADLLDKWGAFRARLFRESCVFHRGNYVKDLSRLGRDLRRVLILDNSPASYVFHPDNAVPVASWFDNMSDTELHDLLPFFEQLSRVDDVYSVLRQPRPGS
#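 Incubation: 45 min enzyme reaction at room temperature / System: truncated SCP-1 phosphatase (76-261aa) / Reagent: Phospho 17-mer peptide substrate / Buffer or medium: Acidic Tris acetate buffer with magnesium and detergent / Signal: absorbance at 630 nm / Doses: one concentration, 20 µM, with 1.0% DMSO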
# SUMO1 PPI mod: SUMO1-SIM interaction modulation. 0.33% of 360,000 active. SUMO1 binding to a labelled peptide, TR-FRET, 1 h. AID 602429. inhibition, % at 20 µM; in the data active = inhibition above about 37%
# Target sequence (P63165 whole entry, looked up): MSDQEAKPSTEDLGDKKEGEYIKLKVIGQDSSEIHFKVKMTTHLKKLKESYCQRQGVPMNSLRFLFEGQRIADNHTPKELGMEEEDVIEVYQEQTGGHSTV
# LMPTP inh: LMPTP (human) inhibition; recombinant LMPTP-A, OMFP fluorogenic substrate, fluorescence intensity; 0.22% of 360,000 active; AID 651560; inhibition, % at 20 µM;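 active = compounds that cut the enzyme signal by at least half of the control window in the single-dose screen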;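 note: plate controls were DMSO wells with enzyme plus substrate for no effect and substrate without enzyme for full effect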
# Target sequence (P24666 whole entry, looked up): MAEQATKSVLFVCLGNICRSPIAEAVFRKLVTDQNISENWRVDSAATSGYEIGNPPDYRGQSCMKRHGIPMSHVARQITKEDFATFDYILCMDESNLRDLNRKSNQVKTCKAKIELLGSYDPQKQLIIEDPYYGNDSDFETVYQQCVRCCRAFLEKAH
#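 Assay system: LMPTP-A, protein tyrosine phosphatase of low molecular weight / Medium: pH 6.0 Bis-Tris buffer with DTT and Triton X-100 / Schedule: 50 min enzyme reaction at room temperature, protected from light / Measured by: endpoint fluorescence intensity from OMFP dephosphorylation / Read-out basis: % inhibition relative to no-enzyme and uninhibited control wells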
# STEP block: STEP (human) phosphatase inhibition. recombinant STEP, OMFP fluorogenic substrate, fluorescence. AID 588621. P54829. 0.25% of 360,000 active. inhibition, % at 20 µM;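 active = inhibition at 20 µM, scaled per plate between control wells, above about 37%, limit read from the data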;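 note: 0% = DMSO with enzyme and substrate and 100% = substrate only without enzyme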
#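 material = STEP tyrosine phosphatase | reagent = fluorogenic phosphatase substrate OMFP at 25 µM final | doses = single compound dose of 20 µM, 1% DMSO final | schedule = 20 min reaction, room temperature, in the dark | measured by = fluorescence, 480/540 nm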
# Active calls of the source: *; · = no result shown.
SMILES,HKDC1 inh,DNMT1 inh,Scp-1 inhibitor,SUMO1 PPI mod,LMPTP inh,STEP block
CC(C)c1ccc(OCc2ccc(C(=O)N3CCCC3)o2)cc1,-4,-1,4,9,2,4
O=C(/C=C/c1ccc(O)c(O)c1)NC(=O)c1ccccc1O,9,16,15,0,1,0
COc1ccc(NC(=S)Nc2ccc3nsnc3c2)cc1,2,64*,14,58*,10,6
CCc1cc2c(=O)c(-c3cnn(-c4ccccc4)c3)c(C)oc2cc1OCC(=O)Nc1ccc(F)c(F)c1,-8,11,-8,-16,2,-2
COc1cc(C#Cc2c(C=O)n(C)c3ccccc23)cc(OC)c1,1,-2,-11,-7,0,-4
O=C(NCc1ccccc1C(F)(F)F)c1cccc2c1C(=O)c1ccc(N3CCC(N4CCCCC4)CC3)cc1S2(=O)=O,·,-6,·,50*,16,-5
COc1ccc(S(=O)(=O)N2C[C@@H](O)COC[C@@H]3O[C@H](CC(=O)NCCCN4CCOCC4)CC[C@H]32)cc1,·,·,·,2,-3,·
O=C(N/N=C/c1c(O)ccc2ccccc12)c1ccc(Br)o1,7,41,99*,27,64*,77*
O=[N+]([O-])c1nn(-c2cccc(Cl)c2)n(O)c1=NCc1cccnc1,-12,0,9,43*,0,0
CC(/C=N/N1CCN(Cc2ccccc2)CC1)=C\c1ccccc1,-5,-1,-6,-5,-1,-1
COc1cccc(-c2nnc3n2N=C(c2cccc(Br)c2)CS3)c1,-8,29,-5,49*,-3,-1
Cc1ccccc1Oc1ncnc2oc(-c3ccccc3)cc12,1,-1,-6,-1,1,2
CCc1ccc(/C(C)=N/NC(=O)c2ccc(-n3cnnn3)cc2)cc1,-4,9,-4,-2,0,0
CC1CCCCC1NC(=O)CN1C(=O)NC(C)(c2cccc(Br)c2)C1=O (stereo not drawn),1,-4,1,8,-2,0
N#Cc1c(N2CCCC2)nc(N)c2c(N)nc(N3CCCC3)cc12,20,118*,8,48*,41,60*
Cc1[nH]n(-c2ccccc2)c(=S)c1C=Nc1ccc([N+](=O)[O-])cc1,-9,6,74*,-7,-2,-4
Cc1cccc(NC(=S)N(CCCN2CCOCC2)C(C)c2cc3ccccc3o2)c1 (stereo not drawn),-5,0,-3,1,-2,7
CN(Cc1ccccc1)C1=CC(=[N+]2CCCC2)CC(C)(C)C1,-3,2,103*,-3,0,1
CC1CC(=O)c2c(cc3c(-c4c(O)cc(O)c5c(O)c6c(cc45)OC(C)CC6=O)c(O)cc(O)c3c2O)O1 (stereo not drawn),12,81*,15,64*,49,6
CC(C)(CN1CCc2ccccc2C1)NS(=O)(=O)c1ccc(Cl)cc1,0,-3,-5,45*,2,0
COc1cccc(/C=C(/C#N)c2ccc(F)cc2)c1OCc1cccc(C(=O)O)c1,11,1,16,-8,1,0
COc1ccc2[nH]c3nc(SCc4nnc(-c5ccc(C)cc5)o4)nnc3c2c1,-4,56*,-5,-1,6,4
Cc1ccc(OCC(=O)Oc2cccc(C)c2C)cc1,-4,6,2,6,2,-3
O=C(Cn1cnc2sc(-c3ccccc3)cc2c1=O)NCc1ccco1,11,-4,71*,-9,-1,-1
CC1(C)Cc2c(sc(NC(=O)COc3cccc4ccccc34)c2C#N)C(C)(C)N1,0,26,-11,-43,4,69*
SMILES,HKDC1 inh,DNMT1 inh,Scp-1 inhibitor,SUMO1 PPI mod,LMPTP inh,STEP block
O=C(Nc1cccc(NC(=O)c2ccccc2Cl)c1)c1ccco1,-4,1,-10,3,0,1
CC(=O)c1ccc(OCc2cn(CC(=O)c3ccc(O)cc3)nn2)c(C)c1,·,40,·,0,0,0
CCc1ccccc1NC(=O)CCS(=O)(=O)c1ccc(Br)cc1,-2,36,50,10,1,10
Cc1ccc(-n2c(C)cc(C(=O)OCC(=O)N3CCOCC3)c2C)cc1,-3,-6,-12,-6,-2,0
CC(C)(C)NCC(O)COc1cccc2c1CCC(=O)N2 (stereo not drawn),-4,0,-4,3,0,-1
CCc1ccc(S(=O)(=O)Nc2nnc(N)s2)cc1,-5,3,-2,8,-1,-3
C/C(=N\NS(=O)(=O)c1ccc(Cl)c([N+](=O)[O-])c1)c1ccc(C)o1,1,23,-2,-3,55*,1
CSCCOC(=O)c1[nH]c2c(c1C)C(=O)CC(c1ccco1)C2 (stereo not drawn),1,29,75*,4,22,0
COc1ccc(NC(=O)CCCN2C(=O)/C(=C\c3ccco3)SC2=S)cc1,-6,-22,-5,-9,0,1
COc1ccc(Nc2nc(N)nc(CSC(=S)N3CCN(C)CC3)n2)cc1,-7,1,-6,50*,-1,1
C#CCOCCOCCOCCNc1nc(N2CCN(C(=O)CCCCCCCCCCNC(=O)[C@H](CCCCN)n3cc(C[C@@H](C)CC)nn3)CC2)nc(N2CCN(C(=O)CCCCCCCCCCNC(=O)[C@H](CCCN=C(N)N)n3cc(C[C@@H](C)CC)nn3)CC2)n1,16,-227,58*,72*,14,29
COc1ccc(-c2csc(NC(=S)NC(=O)c3cccs3)n2)cc1OC,1,-27,-8,44*,4,2
Cc1cc(N2CCN(C(C(=O)NC3CCCC3)c3ccc(-c4ccccc4)cc3)CC2)c2ccccc2n1 (stereo not drawn),·,·,·,-2,94*,·
Nc1c(C(=O)NCc2ccco2)sc2nc3c(cc12)C(=O)CCC3,15,0,74*,6,13,1
O=C(COc1ccccc1)N(Cc1cccs1)C1CCS(=O)(=O)C1 (stereo not drawn),-4,2,-2,-3,-1,2
COc1ccccc1NS(=O)(=O)c1ccc(OC)c([N+](=O)[O-])c1,-8,2,-6,-10,-1,0
O=C(NC1CCCC1)c1cnn2c(C(F)(F)F)cc(-c3ccc4c(c3)OCO4)nc12,-2,51*,-5,-2,2,-1
Cc1ccc(NC(=O)CN2C(=O)N/C(=C/c3cccn3-c3ccc(C(=O)O)cc3)C2=O)cc1,27,107*,93*,49*,50*,97*
CCCCN(C(=O)c1ccc(C)c(S(=O)(=O)N2CCOCC2)c1)c1c(N)n(CCCC)c(=O)[nH]c1=O,-3,0,6,-1,-1,-1
